The values below come from ChEMBL document CHEMBL5108087, “Synthesis and biological evaluation of paeoveitol D derivatives as new melatonin receptor agonists with antidepressant activities” (RSC Med Chem, 2022).

SMILES strings stand for the structures. Active and inactive are the calls of the source.

The test system of data set [1] is Mus musculus. The data set can be described thus: Antidepressant activity in kunming mouse assessed as increase in 5-HT level in hypothalamus at 160 mg/kg, po measured after 14 days by HPLC-ECD analysis. The data set is classed as functional, organism-based. The note with it: time 14.0 day. The method in brief:
(§1)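 Male Kunming mice dosed orally with vehicle or 160 mg kg−1 for 14 days, then killed by cervical dislocation. Brain regions dissected on ice, homogenized in 0.2 M perchloric acid with 0.1 mM EDTA and spun at 4 °C for 20 min. Supernatant analysed by HPLC-ECD at +0.50 V, mobile phase pH 3.0. Amounts given in ng g−1 as mean ± SEM, n = 12.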

In data set [2] the target is Melatonin receptor type 1A (Homo sapiens, UniProt P48039). Nature of the data set: Agonist activity at human MT1 receptor transfected in HEK293T cells co-transfected with tet-inducible luciferase reporter plasmid, pCDNA3.1(+)-CMV-betaArrestin2-tev plasmid and TANGO plasmid assessed as tango arrestin recruitment by measuring maximum activity incubated for 24 hrs by TANGO-GPCR assay based luminescence plate reader analysis relative to 2-phenylmelatonin. The data set is classed as functional, cell-based. The note with it: filed as agonist. The gist of the method: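 Tango arrestin recruitment: 293T cells transiently transfected with a tet-inducible luciferase reporter, CMV-βArrestin2-TEV and TANGO receptor plasmids. On day 2, replated at 20 000 cells per well on poly-L-lysine. Drug added on day 3. On day 4, luciferase reagent added for 20 min and luminescence counted. Curves fitted; data given as mean ± SD.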
Chain of Melatonin receptor type 1A (P48039 whole entry): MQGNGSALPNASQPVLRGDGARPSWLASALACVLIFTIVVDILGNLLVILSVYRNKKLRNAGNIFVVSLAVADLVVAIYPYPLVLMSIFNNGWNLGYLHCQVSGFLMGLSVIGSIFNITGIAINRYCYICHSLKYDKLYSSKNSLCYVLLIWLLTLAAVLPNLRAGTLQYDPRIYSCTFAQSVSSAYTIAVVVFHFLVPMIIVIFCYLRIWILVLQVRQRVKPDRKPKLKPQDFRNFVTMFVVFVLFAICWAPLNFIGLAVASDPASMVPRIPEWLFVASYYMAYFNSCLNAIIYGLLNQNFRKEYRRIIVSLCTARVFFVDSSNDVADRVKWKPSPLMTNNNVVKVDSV

In data set [3] the test system is HEK293T. The data set can be described thus: Agonist activity at human MT1 N162A mutant receptor transfected in HEK293T cells co-transfected with tet-inducible luciferase reporter plasmid, pCDNA3.1(+)-CMV-betaArrestin2-tev plasmid and TANGO plasmid assessed as shift in concentration response curve incubated for 24 hrs by TANGO-GPCR assay based luminescence plate reader analysis relative to agomelatine. As to conditions: filed as agonist. The class given is cell-based. The method in brief: (§2)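 293T cells transiently transfected with tet-inducible luciferase reporter, pCDNA3.1(+)-CMV-bArrestin2-tev and TANGO receptor plasmids (wild-type or point mutant). Next day plated at 20 000 cells/well on poly-L-lysine; drug added day 3. Day 4, Bright-Glo added, 20 min, then luminescence read. Concentration–response curves fitted; data mean ± SD.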

Data set [4] relates to Mus musculus. Nature of the data set: Antidepressant activity in kunming mouse assessed as increase in 5-HT level in striatum at 160 mg/kg, po measured after 14 days by HPLC-ECD analysis. The class given is functional, organism-based. As to conditions: time 14.0 day. The method in brief:
as §1

Data set [5] can be described thus: Clearance in Kunming mouse at 80 mg/kg, po administered as single dose and measured upto 24 hrs. The data set is classed as ADME, organism-based. The note with it: in vivo.
The test system of data set [6] is Mus musculus. Nature of the data set: Antidepressant activity in kunming mouse assessed as decrease in 5-HIAA level in thalamus at 160 mg/kg, po measured after 14 days by HPLC-ECD analysis. The data set is classed as functional, organism-based. As to conditions: time 14.0 day. The gist of the method: as §1
The test system of data set [7] is Mus musculus. The data set can be described thus: Antidepressant activity in kunming mouse assessed as decrease in DOPAC level in hippocampus at 160 mg/kg, po measured after 14 days by HPLC-ECD analysis. The class given is functional, organism-based. As to conditions: time 14.0 day. The method in brief:
as §1

The test system of data set [8] is Mus musculus. Nature of the data set: Antidepressant activity in Kunming mouse assessed as decrease in immobility time at 80 mg/kg, po administered two times at 1 hrs and 24 hrs and measured at last 4 mins of 6 mins test by forced swim test relative to fluoxetine. The data set is classed as functional. On the set-up: scale not given: the % may be the effect or the level left. The note with it: time 1444 min, 24.07 h. The gist of the method:
(§3)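 Male Kunming mice, 15–18 g, housed six per cage at 22 ± 1 °C on a 12 h light/dark cycle. Oral dosing 24 h and 1 h before the test. Each mouse placed in a cylinder (25 cm high, 15 cm diameter) holding 10 cm of water at 25 ± 1 °C and made to swim 6 min; immobility over the last 4 min scored by video tracking.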

Data set [9] concerns HEK293T. Nature of the data set: Agonist activity at human MT1 Q181A mutant receptor transfected in HEK293T cells co-transfected with tet-inducible luciferase reporter plasmid, pCDNA3.1(+)-CMV-betaArrestin2-tev plasmid and TANGO plasmid assessed as shift in concentration response curve incubated for 24 hrs by TANGO-GPCR assay based luminescence plate reader analysis relative to agomelatine. The data set is classed as cell-based. The note with it: filed as agonist. The gist of the method:
as §2
In general terms: A reporter such as luciferase makes a cellular process visible.

Data set [10] relates to Mus musculus. The data set can be described thus: Antidepressant activity in kunming mouse assessed as decrease in 5-HIAA level in hypothalamus at 160 mg/kg, po measured after 14 days by HPLC-ECD analysis. The data set is classed as functional, organism-based. The note with it: time 14.0 day. The method in brief: as §1
Data set [11] deals with Mus musculus. The data set can be described thus: Antidepressant activity in kunming mouse assessed as increase in dopamine level in hypothalamus at 160 mg/kg, po measured after 14 days by HPLC-ECD analysis. The data set is classed as functional, organism-based. As to conditions: time 14.0 day. The gist of the method: as §1
Data set [12] is described as follows: Tmax in Kunming mouse at 80 mg/kg, po administered as single dose and measured upto 24 hrs. The class given is ADME, organism-based. The note with it: in vivo.
The test system of data set [13] is Mus musculus. Nature of the data set: Antidepressant activity in Kunming mouse assessed as decrease in immobility time at 160 mg/kg, po administered two times at 1 hrs and 24 hrs and measured at last 4 mins of 6 mins test by forced swim test relative to fluoxetine. The class given is functional. More on the design: scale not given: the % may be the effect or the level left. As to conditions: time 1444 min, 24.07 h. The method in brief: as §3

Data set [14] relates to Mus musculus. The data set can be described thus: Antidepressant activity in kunming mouse assessed as decrease in DOPAC level in striatum at 160 mg/kg, po measured after 14 days by HPLC-ECD analysis. The class given is functional, organism-based. The note with it: time 14.0 day. The method in brief:
as §1

Data set [15] can be described thus: Subacute toxicity in Kunming mouse assessed as effect on kidney structure at 240 mg/kg, po administered for 14 days. The note with it: in vivo, 336 h, time 14 day. The class given is organism-based. The method in brief: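 Subacute oral study following OECD 425. Animals randomised into two groups of six. Vehicle control received 0.5% CMC-Na orally for 14 consecutive days; the treated group received 240 mg kg−1 body weight orally for 14 consecutive days.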

In data set [16] the test system is Mus musculus. Nature of the data set: Antidepressant activity in Kunming mouse assessed as decrease in immobility time at 40 mg/kg, po and measured after 14 days by forced swim test relative to control. The class given is functional. More on the design: scale not given: the % may be the effect or the level left. As to conditions: time 14 day. The method in brief: (§4)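 Male Kunming mice, 15–18 g, given the test compound orally for 14 days. Forced swim then done in a cylinder 25 cm high and 15 cm in diameter, water 10 cm deep at 25 ± 1 °C. Swim lasted 6 min and immobility over the final 4 min was video-scored against the vehicle group.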

Data set [17] is described as follows: Cmax in Kunming mouse at 80 mg/kg, po administered as single dose and measured upto 24 hrs. The data set is classed as ADME, organism-based. On the set-up: time < 24 hrs, dose 80 mg/kg, route po. As to conditions: in vivo.
Data set [18] can be described thus: Half-life in Kunming mouse at 80 mg/kg, po administered as single dose and measured upto 24 hrs. The class given is ADME, organism-based. The note with it: in vivo.
Data set [19] deals with Mus musculus. Nature of the data set: Antidepressant activity in kunming mouse assessed as decrease in DOPAC level in frontal cortex at 160 mg/kg, po measured after 14 days by HPLC-ECD analysis. The note with it: time 14.0 day. The data set is classed as functional, organism-based. The method in brief: as §1
A short description of data set [20]: AUC (0 to infinity) in Kunming mouse at 80 mg/kg, po administered as single dose and measured upto 24 hrs. On the set-up: time < 24 hrs, dose 80 mg/kg, route po. The note with it: in vivo. The class given is ADME, organism-based.
Data set [21] is described as follows: AUC (0 to 24 hrs) in Kunming mouse at 80 mg/kg, po administered as single dose and measured upto 24 hrs. The data set is classed as ADME, organism-based. More on the design: time < 24 hrs, dose 80 mg/kg, route po. The note with it: in vivo.
For data set [22], the system named is Mus musculus. The data set can be described thus: Antidepressant activity in Kunming mouse assessed as decrease in immobility time at 80 mg/kg, po and measured after 14 days by forced swim test relative to control. The class given is functional. More on the design: scale not given: the % may be the effect or the level left. As to conditions: time 14 day. The method in brief: as §4

In the case of `COc1cc2c(CN3CCN(C)CC3)coc2cc1C`, the outcome in [1], in data set [3], in data set [4], in [6], in data set [7] and in data set [9] was Active. The result in data set [10], in data set [11], in data set [14] and in data set [19] was Active. For the same compound, in [2], the Emax amounted to 46%. Moreover, the apparent clearance (CL/F) in [5] was 237 mL/min. The Activity in [8] was 26%; in [13], 29%; in data set [15], “Non-Toxic”; in data set [16] it was 26%; in data set [22], 26%. The time of peak concentration (Tmax) in [12] turned out to be 4.98 min. In data set [17], the highest level (Cmax) was 1340 ng/mL. The same compound had a half-life in data set [18] of 5.47 h. Besides, the AUC in [20] was found to be 5620 ng·h/mL; in data set [21], 5400 ng·h/mL.

As usually defined, the Emax is the size of the effect at its maximum, as opposed to the concentration needed. As a reminder, the CL/F is the apparent clearance, not corrected for the fraction that reaches the circulation. Usually Tmax stands for the time from dosing to the highest level. Broadly, the Cmax is the maximum level reached in the sampled fluid or tissue. Broadly, the half-life is the time needed for the level to fall by half in the phase considered. In general, AUC refers to concentration integrated over time.
